Test results as given in ChEMBL document CHEMBL1212773, “Transfer of plasmid-mediated CTX-M-9 from Salmonella enterica serotype Virchow to Enterobacteriaceae in human flora-associated rats treated with cefixime” (2010).
Converted amounts (≈) assume the structure as drawn.

Experiments:
Assay type in all cases: functional
Escherichia coli [1] = assay: Antimicrobial activity against Escherichia coli ATCC 25922 by Etest method
How it was run: (§1)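 MICs read from Etest strips on Müller-Hinton agar, in μg/ml. E. coli ATCC 25922 served as the QC strain. Susceptible or resistant calls followed CLSI clinical breakpoints or EUCAST epidemiological cutoffs for cefotaxime, ceftazidime, ceftiofur, cefoxitin and cefuroxime.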

Escherichia coli [2] = assay: Antimicrobial activity against Escherichia coli J5 by Etest method; how it was run: as §1
Escherichia coli [3] = assay: Antimicrobial activity against Escherichia coli J5 transconjugants expressing beta lactamase CTX-M-9 isolated from human flora associated C3H rat infected with Salmonella enterica serotype Virchow and treated with Cefixime-cluvulanic acid by Etest method
Escherichia coli [4] = assay: Antimicrobial activity against Escherichia coli J5 transconjugants expressing beta lactamase CTX-M-9 isolated from human flora associated C3H rat infected with Salmonella enterica serotype Virchow and treated with Cefixime by Etest method
How it was run: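 Etest MICs on Müller-Hinton agar, in μg/ml, with ATCC 25922 as QC. Isolates were fecal E. coli J5 transconjugants from human flora-associated C3H rats coinoculated orally with 8 log10 CFU J5, then Virchow donor, and gavaged with cefixime 4 mg/kg twice daily for 8 days. Isolates were picked on Drigalski agar with 250 μg/ml rifampin plus 4 μg/ml cefixime and confirmed by PCR/PFGE and blaCTX-M-9 PCR.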

Salmonella enterica = assay: Antimicrobial activity against Salmonella enterica serotype Virchow 3464b by Etest method
How it was run: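 MIC determined by Etest strips on Müller-Hinton agar; E. coli ATCC 25922 used as the quality-control strain. Donor strain grown aerobically in brain heart infusion. Susceptible/resistant categories assigned from CLSI clinical breakpoints or EUCAST epidemiological cutoffs for cefotaxime, ceftazidime, ceftiofur, cefoxitin and cefuroxime. MICs expressed in μg/ml.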

Escherichia coli [5] = assay: Antimicrobial activity against Escherichia coli J5 transconjugants expressing beta lactamase CTX-M-9 isolated from human flora associated C3H rat infected with Salmonella enterica serotype Virchow by Etest method
How it was run: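 Etest MICs on Müller-Hinton agar, in μg/ml, with ATCC 25922 as QC. E. coli J5 transconjugants were isolated from feces of HFA C3H rats inoculated intragastrically with 8 log10 CFU J5, then Virchow donor 2 h later, and given sterile water by gavage instead of antibiotic. Isolates were selected on Drigalski agar with 250 μg/ml rifampin and 4 μg/ml cefixime and confirmed as J5 carrying blaCTX-M-9 by PCR/PFGE.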

Cc1cc(NS(=O)(=O)c2ccc(N)cc2)no1 [SULFAMETHOXAZOLE]
MIC (Escherichia coli [1]): 8 µg/mL (≈ 31.6 µM)
MIC (Escherichia coli [2]): 8 µg/mL (≈ 31.6 µM)
MIC (Escherichia coli [3]): 4 µg/mL (≈ 15.8 µM)
MIC (Escherichia coli [4]): 4 µg/mL (≈ 15.8 µM)
MIC (Salmonella enterica): > 512 µg/mL
MIC (Escherichia coli [5]): 4 µg/mL (≈ 15.8 µM)

CN[C@@H]1[C@H](O[C@H]2[C@H](O[C@H]3[C@H](O)[C@@H](O)[C@H](N=C(N)N)[C@@H](O)[C@@H]3N=C(N)N)O[C@@H](C)[C@]2(O)C=O)O[C@@H](CO)[C@H](O)[C@H]1O [STREPTOMYCIN]
MIC (Escherichia coli [1]): 2 µg/mL (≈ 3.44 µM)
MIC (Escherichia coli [2]): 2 µg/mL (≈ 3.44 µM)
MIC (Escherichia coli [3]): 2 µg/mL (≈ 3.44 µM)
MIC (Escherichia coli [4]): 2 µg/mL (≈ 3.44 µM)
MIC (Salmonella enterica): 128 µg/mL (≈ 220 µM)
MIC (Escherichia coli [5]): 2 µg/mL (≈ 3.44 µM)

CO[C@H]1/C=C/O[C@@]2(C)Oc3c(C)c(O)c4c(O)c(c(/C=N/N5CCN(C)CC5)c(O)c4c3C2=O)NC(=O)/C(C)=C\C=C\[C@H](C)[C@H](O)[C@@H](C)[C@@H](O)[C@@H](C)[C@H](OC(C)=O)[C@@H]1C [RIFAMPIN]
MIC (Escherichia coli [1]): 4 µg/mL (≈ 4.86 µM)
MIC (Escherichia coli [2]): > 512 µg/mL
MIC (Escherichia coli [3]): > 512 µg/mL
MIC (Escherichia coli [4]): > 512 µg/mL
MIC (Salmonella enterica): 4 µg/mL (≈ 4.86 µM)
MIC (Escherichia coli [5]): > 512 µg/mL

C=CC1=C(C(=O)O)N2C(=O)[C@@H](NC(=O)/C(=N\OCC(=O)O)c3csc(N)n3)[C@H]2SC1 [CEFIXIME]
MIC (Escherichia coli [1]): 0.125 µg/mL (≈ 0.276 µM)
MIC (Escherichia coli [2]): 0.125 µg/mL (≈ 0.276 µM)
MIC (Escherichia coli [3]): 8 µg/mL (≈ 17.6 µM)
MIC (Escherichia coli [4]): 8 µg/mL (≈ 17.6 µM)
MIC (Salmonella enterica): 8 µg/mL (≈ 17.6 µM)
MIC (Escherichia coli [5]): 8 µg/mL (≈ 17.6 µM)

CC1(C)S[C@@H]2[C@H](NC(=O)[C@H](N)c3ccccc3)C(=O)N2[C@H]1C(=O)O [AMPICILLIN]
MIC (Escherichia coli [1]): 4 µg/mL (≈ 11.4 µM)
MIC (Escherichia coli [2]): 4 µg/mL (≈ 11.4 µM)
MIC (Escherichia coli [3]): 16 µg/mL (≈ 45.8 µM)
MIC (Escherichia coli [4]): 16 µg/mL (≈ 45.8 µM)
MIC (Salmonella enterica): 128 µg/mL (≈ 366 µM)
MIC (Escherichia coli [5]): 16 µg/mL (≈ 45.8 µM)

CO[C@@]1(NC(=O)Cc2cccs2)C(=O)N2C(C(=O)O)=C(COC(N)=O)CS[C@@H]21 [CEFOXITIN]
MIC (Escherichia coli [1]): 4 µg/mL (≈ 9.36 µM)
MIC (Escherichia coli [2]): 4 µg/mL (≈ 9.36 µM)
MIC (Escherichia coli [3]): 16 µg/mL (≈ 37.4 µM)
MIC (Escherichia coli [4]): 16 µg/mL (≈ 37.4 µM)
MIC (Salmonella enterica): 16 µg/mL (≈ 37.4 µM)
MIC (Escherichia coli [5]): 8 µg/mL (≈ 18.7 µM)

CCn1cc(C(=O)O)c(=O)c2ccc(C)nc21 [NALIDIXIC ACID]
MIC (Escherichia coli [1]): 4 µg/mL (≈ 17.2 µM)
MIC (Escherichia coli [2]): 4 µg/mL (≈ 17.2 µM)
MIC (Escherichia coli [3]): 4 µg/mL (≈ 17.2 µM)
MIC (Escherichia coli [4]): 4 µg/mL (≈ 17.2 µM)
MIC (Salmonella enterica): 256 µg/mL (≈ 1100 µM)
MIC (Escherichia coli [5]): 4 µg/mL (≈ 17.2 µM)

COc1cc(Cc2cnc(N)nc2N)cc(OC)c1OC [TRIMETHOPRIM]
MIC (Escherichia coli [1]): 0.5 µg/mL (≈ 1.72 µM)
MIC (Escherichia coli [2]): 0.5 µg/mL (≈ 1.72 µM)
MIC (Escherichia coli [3]): 1 µg/mL (≈ 3.44 µM)
MIC (Escherichia coli [4]): 0.5 µg/mL (≈ 1.72 µM)
MIC (Salmonella enterica): > 64 µg/mL
MIC (Escherichia coli [5]): 0.5 µg/mL (≈ 1.72 µM)

CO/N=C(\C(=O)N[C@@H]1C(=O)N2C(C(=O)O)=C(COC(N)=O)CS[C@H]12)c1ccco1 [CEFUROXIME]
MIC (Escherichia coli [1]): 2 µg/mL (≈ 4.71 µM)
MIC (Escherichia coli [2]): 2 µg/mL (≈ 4.71 µM)
MIC (Escherichia coli [3]): 16 µg/mL (≈ 37.7 µM)
MIC (Escherichia coli [4]): 8 µg/mL (≈ 18.9 µM)
MIC (Salmonella enterica): > 32 µg/mL
MIC (Escherichia coli [5]): 16 µg/mL (≈ 37.7 µM)

CO/N=C(\C(=O)N[C@@H]1C(=O)N2C(C(=O)O)=C(COC(C)=O)CS[C@H]12)c1csc(N)n1 [CEFOTAXIME]
MIC (Escherichia coli [1]): 0.03 µg/mL (≈ 0.0659 µM)
MIC (Escherichia coli [2]): 0.03 µg/mL (≈ 0.0659 µM)
MIC (Escherichia coli [3]): 0.5 µg/mL (≈ 1.1 µM)
MIC (Escherichia coli [4]): 0.5 µg/mL (≈ 1.1 µM)
MIC (Salmonella enterica): > 8 µg/mL
MIC (Escherichia coli [5]): 0.5 µg/mL (≈ 1.1 µM)

CN(C)[C@@H]1C(O)=C(C(N)=O)C(=O)[C@@]2(O)C(O)=C3C(=O)c4c(O)cccc4[C@@](C)(O)[C@H]3C[C@@H]12 [TETRACYCLINE]
MIC (Escherichia coli [1]): 1 µg/mL (≈ 2.25 µM)
MIC (Escherichia coli [2]): 1 µg/mL (≈ 2.25 µM)
MIC (Escherichia coli [3]): 4 µg/mL (≈ 9 µM)
MIC (Escherichia coli [4]): 2 µg/mL (≈ 4.5 µM)
MIC (Salmonella enterica): 64 µg/mL (≈ 144 µM)
MIC (Escherichia coli [5]): 2 µg/mL (≈ 4.5 µM)

CO/N=C(\C(=O)N[C@@H]1C(=O)N2C(C(=O)O)=C(CSC(=O)c3ccco3)CS[C@H]12)c1csc(N)n1 [CEFTIOFUR]
MIC (Escherichia coli [1]): 0.25 µg/mL (≈ 0.477 µM)
MIC (Escherichia coli [2]): 0.25 µg/mL (≈ 0.477 µM)
MIC (Escherichia coli [3]): 1 µg/mL (≈ 1.91 µM)
MIC (Escherichia coli [4]): 1 µg/mL (≈ 1.91 µM)
MIC (Salmonella enterica): > 8 µg/mL
MIC (Escherichia coli [5]): 1 µg/mL (≈ 1.91 µM)

CC(C)(O/N=C(\C(=O)N[C@@H]1C(=O)N2C(C(=O)[O-])=C(C[n+]3ccccc3)CS[C@H]12)c1csc(N)n1)C(=O)O [CEFTAZIDIME]
MIC (Escherichia coli [1]): 0.125 µg/mL (≈ 0.229 µM)
MIC (Escherichia coli [2]): 0.125 µg/mL (≈ 0.229 µM)
MIC (Escherichia coli [3]): 1 µg/mL (≈ 1.83 µM)
MIC (Escherichia coli [4]): 1 µg/mL (≈ 1.83 µM)
MIC (Salmonella enterica): 8 µg/mL (≈ 14.6 µM)
MIC (Escherichia coli [5]): 1 µg/mL (≈ 1.83 µM)
